In ChEMBL document CHEMBL3108749, “Discovery of a non-estrogenic irreversible inhibitor of 17β-hydroxysteroid dehydrogenase type 1 from 3-substituted-16β-(m-carbamoylbenzyl)-estradiol derivatives” (J Med Chem, 2014):

Experiments:
[1] = biological target: T1, 17-beta-hydroxysteroid dehydrogenase type 1 (Homo sapiens) (UniProt P14061); assay: Inhibition of 17-beta HSD1 in human T47D cells assessed as transformation of [14C]E1 to [14C]E2 at 0.1 uM after 24 hrs by thin layer chromatography; assay type: cell-based
T1 sequence (whole entry): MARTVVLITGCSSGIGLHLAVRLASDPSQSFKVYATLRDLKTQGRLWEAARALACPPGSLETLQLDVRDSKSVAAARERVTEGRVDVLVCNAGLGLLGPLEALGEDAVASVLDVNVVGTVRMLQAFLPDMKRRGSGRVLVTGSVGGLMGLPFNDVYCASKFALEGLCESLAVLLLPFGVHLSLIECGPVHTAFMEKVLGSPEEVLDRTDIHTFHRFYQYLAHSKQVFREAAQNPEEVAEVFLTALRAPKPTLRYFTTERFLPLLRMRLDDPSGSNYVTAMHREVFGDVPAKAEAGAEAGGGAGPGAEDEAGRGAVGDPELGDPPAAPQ
How it was run: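 T-47D cells (endogenous 17β-HSD1) are seeded at 3000 cells/well in RPMI with insulin (50 ng/mL) and 5% charcoal-stripped FBS. After 24 h, compound (from EtOH stock, 0.1 μM final) is added with [14C]-E1 (60 nM) for 24 h. Steroids are extracted into diethyl ether, separated by silica TLC (toluene/acetone 4:1) and quantified. Mean ± SD of ≥2 independent experiments in triplicate.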

[2] = tested on: MCF7; assay: Cytotoxicity against human estrogen-starved estrogen-sensitive MCF7 cells assessed as cell growth at 1 uM after 7 days by MTS assay relative to control; assay type: functional; conditions: MCF7, 168 h, read-out: Activity
How it was run: (§1)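 MCF-7 (DMEM-F12) or T-47D (RPMI) cells are kept in medium with insulin (50 ng/mL) and 5% dextran-coated charcoal-treated FBS, seeded at 3000 cells/well. After 48 h, medium is replaced with medium containing compound, renewed every two days, and cells grow seven days. Growth is read by CellTiter 96 aqueous (MTS) assay as % proliferation vs basal control (0%). Scored −/+/++/+++ bands.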

[3] = tested on: MCF7; assay: Cytotoxicity against human estrogen-starved estrogen-sensitive MCF7 cells assessed as cell growth at 0.1 uM after 7 days by MTS assay relative to control; assay type: functional; conditions: MCF7, 168 h, read-out: Activity; how it was run: as §1

| inhibition [1] | SMILES | percent proliferation above basal control at 1 µM [2] | percent proliferation above basal control at 0.1 µM [3] |
| --- | --- | --- | --- |
| 10% | C[C@]12CC[C@@H]3c4ccc(F)cc4CC[C@H]3[C@@H]1C[C@H](Cc1cccc(C(N)=O)c1)[C@@H]2O | 5% | 0% |
| 18% | C[C@]12CC[C@@H]3c4ccc(CCO)cc4CC[C@H]3[C@@H]1C[C@H](Cc1cccc(C(N)=O)c1)[C@@H]2O | 5% | 5% |
| 11% | CNC(=O)Cc1ccc2c(c1)CC[C@@H]1[C@@H]2CC[C@]2(C)[C@@H](O)[C@@H](Cc3cccc(C(N)=O)c3)C[C@@H]12 | 0% | 0% |
| 6% | CCc1ccc2c(c1)CC[C@@H]1[C@@H]2CC[C@]2(C)[C@@H](O)[C@@H](Cc3cccc(C(N)=O)c3)C[C@@H]12 | 0% | 0% |
| 3% | C[C@]12CC[C@@H]3c4ccc(C(=O)N5CCCC5)cc4CC[C@H]3[C@@H]1C[C@H](Cc1cccc(C(N)=O)c1)[C@@H]2O | 0% | 0% |
| 19% | CN(C)Cc1ccc2c(c1)CC[C@@H]1[C@@H]2CC[C@]2(C)[C@@H](O)[C@@H](Cc3cccc(C(N)=O)c3)C[C@@H]12 | 0% | 0% |
| 44% | C[C@]12CC[C@@H]3c4ccc(CN)cc4CC[C@H]3[C@@H]1C[C@H](Cc1cccc(C(N)=O)c1)[C@@H]2O | > 30% | > 30% |
| 36% | C[C@]12CC[C@@H]3c4ccc(B(O)O)cc4CC[C@H]3[C@@H]1C[C@H](Cc1cccc(C(N)=O)c1)[C@@H]2O | > 30% | > 30% |
| 10% | CCCN(CC)C(=O)c1ccc2c(c1)CC[C@@H]1[C@@H]2CC[C@]2(C)[C@@H](O)[C@@H](Cc3cccc(C(N)=O)c3)C[C@@H]12 | 0% | 0% |
| 31% | C[C@]12CC[C@@H]3c4ccc(N)cc4CC[C@H]3[C@@H]1C[C@H](Cc1cccc(C(N)=O)c1)[C@@H]2O | 5% | 0% |
| 30% | C[C@]12CC[C@@H]3c4ccc(CBr)cc4CC[C@H]3[C@@H]1C[C@H](Cc1cccc(C(N)=O)c1)[C@@H]2O | 0% | 0% |
| 10% | C[C@]12CC[C@@H]3c4ccc(CN5CCCC5)cc4CC[C@H]3[C@@H]1C[C@H](Cc1cccc(C(N)=O)c1)[C@@H]2O | 5% | 0% |
| 2% | C[C@]12CC[C@@H]3c4ccc(C(N)=O)cc4CC[C@H]3[C@@H]1C[C@H](Cc1cccc(C(N)=O)c1)[C@@H]2O | 15% | 0% |
| 14% | CCCN(CC)Cc1ccc2c(c1)CC[C@@H]1[C@@H]2CC[C@]2(C)[C@@H](O)[C@@H](Cc3cccc(C(N)=O)c3)C[C@@H]12 | 0% | 0% |
| 3% | C[C@]12CC[C@@H]3c4ccc(C(=O)O)cc4CC[C@H]3[C@@H]1C[C@H](Cc1cccc(C(N)=O)c1)[C@@H]2O | > 30% | 5% |
|  | C[C@]12CC[C@@H]3c4ccc(CO)cc4CC[C@H]3[C@@H]1C[C@H](Cc1cccc(C(N)=O)c1)[C@@H]2O | 5% | 0% |
